# According to ChEMBL document CHEMBL1765016, “Indolylarylsulfones as HIV-1 non-nucleoside reverse transcriptase inhibitors: new cyclic substituents at indole-2-carboxamide” (J Med Chem, 2011):
# pEC50, pIC50: −log10 of the molar value.
# Assays:
# [1] = system: Human immunodeficiency virus 2; test: Antiviral activity against HIV2 isolate ROD infected in human CEM cells assessed as inhibition of virus-induced cytopathicity after 4 days by microscopic analysis; assay type: functional, organism-based; conditions: Human immunodeficiency virus 2, ISOLATE ROD, CCRF-CEM, 96 h
# Outline: (§1)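 CEM cells (~3 × 10⁵ cells/mL) infected with ~100 CCID₅₀ virus per mL, seeded into wells with compound dilutions. Syncytia (giant cell) formation scored microscopically after 4 days at 37 °C. EC₅₀ is the concentration protecting cells by 50%. Values are means of two experiments in triplicate.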
# [2] = system: Human immunodeficiency virus 1; test: Antiviral activity against wild type HIV1 3B infected in human CEM cells assessed as inhibition of virus-induced cytopathicity after 4 days by microscopic analysis; assay type: functional, organism-based; conditions: Human immunodeficiency virus 1, 3B, CCRF-CEM, 96 h; outline: as §1
# [3] = target: Human immunodeficiency virus type 1 reverse transcriptase (Human immunodeficiency virus 1, UniProt Q72547, Y181I); test: Inhibition of HIV1 reverse transcriptase Y181I mutant expressed in Escherichia coli assessed as incorporation of [3H]dTTP into poly(rA)/oligo(dT) by scintillation counting
# Outline: (§2)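 The RT was recombinant p66(His)/p51 heterodimer, mutant form, expressed in E. coli. TCA-precipitable radioactivity on GF/C filters was read by scintillation. IC50 is the concentration giving 50% inhibition.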
# [4] = target: Human immunodeficiency virus type 1 reverse transcriptase (Human immunodeficiency virus 1, UniProt Q72547, K103N); test: Inhibition of HIV1 reverse transcriptase K103N mutant expressed in Escherichia coli assessed as incorporation of [3H]dTTP into poly(rA)/oligo(dT) by scintillation counting; outline: as §2
# [5] = target: Human immunodeficiency virus type 1 reverse transcriptase (Human immunodeficiency virus 1, UniProt Q72547, L100I); test: Inhibition of HIV1 reverse transcriptase L100I mutant expressed in Escherichia coli assessed as incorporation of [3H]dTTP into poly(rA)/oligo(dT) by scintillation counting; outline: as §2
# [6] = target: Human immunodeficiency virus type 1 reverse transcriptase (Human immunodeficiency virus 1, UniProt Q72547); test: Inhibition of HIV1 wild type reverse transcriptase expressed in Escherichia coli assessed as incorporation of [3H]dTTP into poly(rA)/oligo(dT) by scintillation counting
# Outline: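 Template was poly(rA)/oligo(dT) 10:1 (0.3 μM 3′-OH ends) with 10 μM [³H]dTTP, at 37 °C. TCA-precipitable counts were taken on GF/C filters. IC₅₀ is 50% inhibition of RT activity.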
# [7] = system: Human immunodeficiency virus 1; test: Antiviral activity against HIV1 harboring reverse transcriptase E138K mutant infected in human MT-4 cells assessed as inhibition of virus-induced cytopathicity after 4 days by MTT assay; assay type: functional, organism-based; conditions: Human immunodeficiency virus 1, MT4, 96 h
# Outline: (§3)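 MT-4 cells at 1 × 10⁵ cells/mL were infected with RT-mutant HIV-1 at a multiplicity of infection of 0.02. They were plated at once with serial compound dilutions (DMSO stocks of 50 mM or higher). […] Virus stocks had been titrated in MT-4 cells as CCID50.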
# [8] = system: Human immunodeficiency virus 1; test: Antiviral activity against HIV1 harboring reverse transcriptase Y188L mutant infected in human MT-4 cells assessed as inhibition of virus-induced cytopathicity after 4 days by MTT assay; assay type: functional, organism-based; conditions: Human immunodeficiency virus 1, MT4, 96 h; outline: as §3
# [9] = system: Human immunodeficiency virus 1; test: Antiviral activity against HIV1 harboring reverse transcriptase Y181C mutant infected in human MT-4 cells assessed as inhibition of virus-induced cytopathicity after 4 days by MTT assay; assay type: functional, organism-based; conditions: Human immunodeficiency virus 1, MT4, 96 h; outline: as §3
# [10] = system: Human immunodeficiency virus 1; test: Antiviral activity against […] harboring reverse transcriptase K103N mutant infected in human MT-4 cells assessed as inhibition of virus-induced cytopathicity after 4 days by MTT assay; assay type: functional, organism-based; conditions: Human immunodeficiency virus 1, MT4, 96 h; outline: as §3
# [11] = system: Human immunodeficiency virus 1; test: Antiviral activity against HIV1 harboring reverse transcriptase L100I mutant infected in human MT-4 cells assessed as inhibition of virus-induced cytopathicity after 4 days by MTT assay; assay type: functional, organism-based; conditions: Human immunodeficiency virus 1, MT4, 96 h; outline: as §3
# [12] = system: Human immunodeficiency virus 1; test: Antiviral activity against wild type HIV1 3B infected in human MT-4 cells assessed as inhibition of virus-induced cytopathicity after 4 days by MTT assay; assay type: functional, organism-based; conditions: Human immunodeficiency virus 1, 3B, MT4, 96 h
# Outline: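 MT-4 cells at 1 × 10⁵ cells/mL, infected at MOI 0.02 (virus titrated as CCID₅₀ in MT-4), dispensed immediately onto serial compound concentrations (DMSO stocks ≥50 mM). Viable cells counted by MTT after 4 days at 37 °C. EC₅₀ is the concentration giving 50% protection of cell viability. Values are means of at least three experiments.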
# [13] = Selectivity index, CC50 for human CEM cells to IC50 for HIV1 3B; assay type: functional, CCRF-CEM
# Outline: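 Ratio of CC₅₀ (Coulter count, mock-infected CEM) to EC₅₀ (CEM, HIV-1 IIIB, microscopic syncytia scoring at day 4).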
# [14] = Cytotoxicity against human CEM cells by coulter counter analysis; assay type: cell-based; conditions: CEM (CCRF-CEM) cells
# Outline: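 Mock-infected CEM cultures with compound, cell number counted by Coulter counter as percent of untreated control. CC₅₀ (50% reduction in proliferation) was read from plots against concentration. Values are means of two experiments in triplicate.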
# [15] = system: Human immunodeficiency virus type 1 reverse transcriptase (Human immunodeficiency virus 1), Q72547 [K103N]; test: Ratio of compound IC50 to efavirenz IC50 for HIV1 reverse transcriptase K103N mutant
# [16] = system: Human immunodeficiency virus 1; test: Antiviral activity against HIV1 clade A UG273 infected in PHA-stimulated human PBMC assessed as inhibition of p24 production after 10 to 12 days by ELISA; assay type: functional, organism-based; conditions: Human immunodeficiency virus 1, clade A UG273
# Outline: (§4)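 PHA-stimulated (2 μg/mL, 3 days, 37 °C) donor PBMC blasts, washed in PBS, seeded 0.5 × 10⁶ cells/well in RPMI 1640 with 10% fetal calf serum and IL-2 (25 units/mL) containing varying compound concentrations; virus added at 250 pg p24/mL final. Supernatant collected days 10-12 and assayed for HIV-1 core antigen.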
# [17] = system: Human immunodeficiency virus 1; test: Antiviral activity against HIV1 clade B BaL infected in PHA-stimulated human PBMC assessed as inhibition of p24 production after 10 to 12 days by ELISA; assay type: functional, organism-based; conditions: Human immunodeficiency virus 1, clade B BaL; outline: as §4
# [18] = system: Human immunodeficiency virus 1; test: Antiviral activity against HIV1 clade C DJ259 infected in PHA-stimulated human PBMC assessed as inhibition of p24 production after 10 to 12 days by ELISA; assay type: functional, organism-based; conditions: Human immunodeficiency virus 1, clade C DJ259; outline: as §4
# [19] = system: Human immunodeficiency virus 1; test: Antiviral activity against HIV1 clade A/E ID12 infected in PHA-stimulated human PBMC assessed as inhibition of p24 production after 10 to 12 days by ELISA; assay type: functional, organism-based; conditions: Human immunodeficiency virus 1, clade A/E ID12; outline: as §4
# [20] = system: Human immunodeficiency virus 1; test: Antiviral activity against HIV1 group O BCF06 infected in PHA-stimulated human PBMC assessed as inhibition p24 production after 10 to 12 days by ELISA; assay type: functional, organism-based; conditions: Human immunodeficiency virus 1, group O BCF06; outline: as §4
Compound,pEC50 [1],pEC50 [2],pIC50 [3],pIC50 [4],pIC50 [5],pIC50 [6],pEC50 [7],pEC50 [8],pEC50 [9],pEC50 [10],pEC50 [11],pEC50 [12],Selectivity Index [13],CC50 [14] [nM],Ratio IC50 [15],pEC50 [16],pEC50 [17],pEC50 [18],pEC50 [19],pEC50 [20]
Cc1cc(C)cc(S(=O)(=O)c2c(C(=O)NCCN3CCCC3)[nH]c3ccc(Cl)cc23)c1,< 5.70,7.77,< 4.40,6.18,6.61,7.10,6.59,< 6.00,6.42,7.10,7.08,7.72,418,7100,,,,,,
Cc1cc(C)cc(S(=O)(=O)c2c(C(=O)NCN3CCCCC3)[nH]c3ccc(Cl)cc23)c1,< 5.70,8.89,6.24,6.92,7.43,8.10,,,,,,,7615,9900,> 160,,,,,
Cc1cc(C)cc(S(=O)(=O)c2c(C(=O)NCc3ccccc3)[nH]c3ccc(Br)cc23)c1,< 5.70,8.24,< 4.40,5.73,6.56,5.98,7.29,≤ 6.35,7.23,7.82,7.96,7.80,30175,172000,,,,,,
Cc1cc(C)cc(S(=O)(=O)c2c(C(=O)NCCn3cccc3)[nH]c3ccc(Cl)cc23)c1,< 5.00,8.19,< 4.40,7.07,7.47,7.85,7.74,< 6.00,7.17,7.82,7.96,7.82,8308,54000,,8.68,8.64,8.46,8.54,8.49
Cc1cc(C)cc(S(=O)(=O)c2c(C(=O)NCN3CCOCC3)[nH]c3ccc(Cl)cc23)c1,< 5.70,8.72,5.26,6.29,6.93,7.27,7.85,6.36,7.64,7.96,8.10,8.49,5789,11000,,10.00,10.00,9.30,9.52,9.05
Cc1cc(C)cc(S(=O)(=O)c2c(C(=O)NCc3ccccc3)[nH]c3ccc([N+](=O)[O-])cc23)c1,< 5.70,8.21,< 4.40,6.34,7.85,7.77,7.80,6.33,7.27,7.96,8.15,8.00,1290,8000,,,,,,
Cc1cc(C)cc(S(=O)(=O)c2c(C(=O)NCc3ccccc3)[nH]c3ccc(Cl)cc23)c1,< 5.00,8.24,< 4.40,< 4.40,7.82,7.68,7.74,6.32,7.34,7.96,8.21,7.96,,244000,,,,,,
Cc1cc(C)cc(S(=O)(=O)c2c(C(=O)NCN3CCCC3)[nH]c3ccc(Cl)cc23)c1,< 5.70,8.48,6.35,7.02,7.59,7.92,,,,,,,3333,11000,,10.00,10.00,10.00,9.52,9.70
Cc1cc(C)cc(S(=O)(=O)c2c(C(=O)NCCc3ccccc3)[nH]c3ccc(Cl)cc23)c1,< 4.30,8.24,< 4.40,4.98,7.57,7.11,7.19,< 6.00,7.00,7.28,7.72,7.68,32456,185000,,,,,,
Cc1cc(C)cc(S(=O)(=O)c2c(C(=O)NCCOc3ccccc3)[nH]c3ccc(Cl)cc23)c1,< 5.00,7.59,< 4.40,< 4.40,< 4.40,5.62,6.42,< 6.00,< 6.00,< 6.00,6.36,6.52,7962,207000,,,,,,
